# Activity calls are given as the source filed them. The calls are words filed in the database; no cut-off is given here.
# What was measured:
# [1] = target: cGMP-dependent 3',5'-cyclic phosphodiesterase (Homo sapiens) (UniProt O00408); test: Inhibition of human PDE2 at 100 uM relative to control
# Bos taurus [2] = species: Bos taurus; test: Inhibition of bovine PKA at 100 uM relative to control
# Rattus norvegicus [3] = species: Rattus norvegicus; test: Inhibition of rat GABAA central type receptor muscimol binding site at 10 uM relative to control
# [4] = target: Neurotensin receptor type 1 (Homo sapiens) (UniProt P30989); test: Inhibition of human NT1 receptor at 10 uM relative to control
# Neurotensin receptor type 1 (Homo sapiens), sequence (P30989 whole entry): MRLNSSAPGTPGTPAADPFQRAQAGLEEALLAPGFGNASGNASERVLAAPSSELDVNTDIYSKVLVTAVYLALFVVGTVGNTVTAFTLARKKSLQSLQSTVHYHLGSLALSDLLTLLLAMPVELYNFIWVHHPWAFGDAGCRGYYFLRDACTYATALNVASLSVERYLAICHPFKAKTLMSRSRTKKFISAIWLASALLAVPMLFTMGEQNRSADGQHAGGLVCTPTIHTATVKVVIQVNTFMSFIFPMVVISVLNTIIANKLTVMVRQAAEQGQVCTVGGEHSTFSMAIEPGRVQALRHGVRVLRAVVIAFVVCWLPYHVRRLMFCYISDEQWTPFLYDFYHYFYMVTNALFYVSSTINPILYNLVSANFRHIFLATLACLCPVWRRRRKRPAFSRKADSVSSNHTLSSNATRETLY
# [5] = target: Endothelin-converting enzyme 1 (Homo sapiens) (UniProt P42892); test: Inhibition of human ECE-1 at 10 uM relative to control
# [6] = target: D(1A) dopamine receptor (Homo sapiens) (UniProt P21728); test: Inhibition of human dopamine D1 receptor at 10 uM relative to control
# Homo sapiens [7] = species: Homo sapiens; test: Selectivity ratio of Ki for human orexin-1 receptor to Ki for human orexin-2 receptor
# Method in brief: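 Radioligand binding: a high-affinity radioligand was bound to membranes from human cells overexpressing OX1R or OX2R, and inhibition of that binding was measured and expressed as Ki. The ratio is the OX1R Ki divided by the OX2R Ki.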
# [8] = target: Galanin receptor type 1 (Homo sapiens) (UniProt P47211); test: Inhibition of human GAL1 receptor at 10 uM relative to control
# [9] = target: Sodium-dependent dopamine transporter (Homo sapiens) (UniProt Q01959); test: Inhibition of human DAT at 10 uM relative to control
# Sodium-dependent dopamine transporter (Homo sapiens), sequence (Q01959 whole entry): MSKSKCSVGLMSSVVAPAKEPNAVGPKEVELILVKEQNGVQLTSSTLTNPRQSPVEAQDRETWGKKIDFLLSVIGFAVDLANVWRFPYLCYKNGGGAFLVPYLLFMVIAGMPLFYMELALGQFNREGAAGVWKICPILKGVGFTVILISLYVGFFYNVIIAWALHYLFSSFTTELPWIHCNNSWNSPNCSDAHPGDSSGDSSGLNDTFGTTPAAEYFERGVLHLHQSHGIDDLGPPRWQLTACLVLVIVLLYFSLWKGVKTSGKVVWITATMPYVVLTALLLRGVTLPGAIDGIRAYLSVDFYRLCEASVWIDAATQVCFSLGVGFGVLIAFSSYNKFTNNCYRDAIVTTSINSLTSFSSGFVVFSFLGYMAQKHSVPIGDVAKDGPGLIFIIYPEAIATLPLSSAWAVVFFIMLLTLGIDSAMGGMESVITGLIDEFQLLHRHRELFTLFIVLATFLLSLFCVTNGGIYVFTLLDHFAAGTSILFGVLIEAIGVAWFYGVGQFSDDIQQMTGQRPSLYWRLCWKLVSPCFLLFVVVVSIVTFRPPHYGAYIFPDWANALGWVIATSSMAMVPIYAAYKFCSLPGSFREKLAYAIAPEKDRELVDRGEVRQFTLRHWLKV
# [10] = target: Type-1 angiotensin II receptor (Homo sapiens) (UniProt P30556); test: Inhibition of human angiotensin AT1 receptor at 10 uM relative to control
# [11] = target: Melanocortin receptor 3 (Homo sapiens) (UniProt P41968); test: Inhibition of human MC3 receptor at 10 uM relative to control
# [12] = target: Cannabinoid receptor 1 (Homo sapiens) (UniProt P21554); test: Inhibition of human CB1 receptor at 10 uM relative to control
# Cannabinoid receptor 1 (Homo sapiens), sequence (P21554 whole entry): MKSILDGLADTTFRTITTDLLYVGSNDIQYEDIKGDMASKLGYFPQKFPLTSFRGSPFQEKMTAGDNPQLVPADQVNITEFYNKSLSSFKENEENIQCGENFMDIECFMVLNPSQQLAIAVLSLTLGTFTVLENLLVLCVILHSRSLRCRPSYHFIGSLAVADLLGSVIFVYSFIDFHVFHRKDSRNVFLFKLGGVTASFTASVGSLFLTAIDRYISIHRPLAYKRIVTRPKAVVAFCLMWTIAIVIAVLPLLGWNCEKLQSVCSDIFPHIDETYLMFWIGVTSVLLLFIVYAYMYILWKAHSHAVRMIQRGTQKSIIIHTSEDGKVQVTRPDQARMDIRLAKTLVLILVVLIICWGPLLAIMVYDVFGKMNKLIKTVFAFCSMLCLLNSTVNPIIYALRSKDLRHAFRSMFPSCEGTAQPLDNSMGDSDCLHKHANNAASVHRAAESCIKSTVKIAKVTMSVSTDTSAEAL
# [13] = target: Nitric oxide synthase, inducible (Mus musculus) (UniProt P29477); test: Inhibition of mouse iNOS at 10 uM relative to control
# [14] = target: Interstitial collagenase (Homo sapiens) (UniProt P03956); test: Inhibition of human MMP-1 at 10 uM relative to control
# Rattus norvegicus [15] = species: Rattus norvegicus; test: Inhibition of rat N-type calcium channel at 10 uM relative to control
# [16] = target: Natriuretic peptides A (Cavia porcellus) (UniProt P27596); test: Inhibition of guinea pig atrial natriuretic factor at 10 uM relative to control; conditions: Cardiac atrium
# Natriuretic peptides A (Cavia porcellus), sequence (P27596 whole entry): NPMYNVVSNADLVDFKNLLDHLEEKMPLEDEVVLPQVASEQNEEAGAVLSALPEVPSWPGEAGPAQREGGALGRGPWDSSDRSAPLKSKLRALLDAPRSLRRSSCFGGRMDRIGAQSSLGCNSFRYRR
# [17] = target: Somatostatin receptor type 1 (Homo sapiens) (UniProt P30872); test: Inhibition of human SST1 receptor at 10 uM relative to control
# Somatostatin receptor type 1 (Homo sapiens), sequence (P30872 whole entry): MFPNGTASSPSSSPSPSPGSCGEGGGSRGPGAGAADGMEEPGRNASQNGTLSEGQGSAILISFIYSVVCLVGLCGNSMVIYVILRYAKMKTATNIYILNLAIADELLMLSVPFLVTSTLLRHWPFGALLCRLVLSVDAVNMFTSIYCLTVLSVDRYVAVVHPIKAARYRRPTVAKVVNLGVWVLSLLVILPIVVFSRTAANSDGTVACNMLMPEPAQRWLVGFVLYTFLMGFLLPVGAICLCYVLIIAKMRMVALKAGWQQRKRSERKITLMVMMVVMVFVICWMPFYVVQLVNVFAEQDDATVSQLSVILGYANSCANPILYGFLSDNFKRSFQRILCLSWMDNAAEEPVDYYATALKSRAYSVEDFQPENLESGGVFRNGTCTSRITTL
# [18] = target: Adenosine receptor A2a (Homo sapiens) (UniProt P29274); test: Inhibition of human adenosine A2A receptor at 10 uM relative to control
# Adenosine receptor A2a (Homo sapiens), sequence (P29274 whole entry): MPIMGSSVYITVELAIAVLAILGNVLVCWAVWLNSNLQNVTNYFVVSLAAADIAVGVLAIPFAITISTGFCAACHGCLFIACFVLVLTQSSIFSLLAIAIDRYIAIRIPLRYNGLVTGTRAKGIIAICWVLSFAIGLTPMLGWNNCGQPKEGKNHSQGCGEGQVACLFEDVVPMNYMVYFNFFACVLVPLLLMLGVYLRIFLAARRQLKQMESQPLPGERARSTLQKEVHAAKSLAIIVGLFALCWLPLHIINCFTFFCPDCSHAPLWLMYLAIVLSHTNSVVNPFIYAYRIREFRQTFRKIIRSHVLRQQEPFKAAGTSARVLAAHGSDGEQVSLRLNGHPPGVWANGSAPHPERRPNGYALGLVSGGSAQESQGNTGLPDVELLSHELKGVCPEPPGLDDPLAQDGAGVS
# Homo sapiens [19] = species: Homo sapiens; test: Inhibition of human nicotinic acetylcholine receptor at 10 uM relative to control
# [20] = target: Adenosine receptor A1 (Homo sapiens) (UniProt P30542); test: Inhibition of human adenosine A1 receptor at 10 uM relative to control
# Rattus norvegicus [21] = test: Antiinsomnic activity in rat EEG model assessed as increase in delta sleep time at 15 mg/kg, po; assay type: functional, organism-based; parameters: dose 15 mg/kg
# Method in brief: (§1)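 Rats with EEG telemetry given 15 mg/kg orally during their active period, vehicle 20% Vitamin E TPGS in water. Sleep architecture (active wake, light sleep, delta and REM sleep) scored from EEG.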
# [22] = target: Type-2 angiotensin II receptor (Homo sapiens) (UniProt P50052); test: Inhibition of human angiotensin AT2 receptor at 10 uM relative to control
# Type-2 angiotensin II receptor (Homo sapiens), sequence (P50052 whole entry): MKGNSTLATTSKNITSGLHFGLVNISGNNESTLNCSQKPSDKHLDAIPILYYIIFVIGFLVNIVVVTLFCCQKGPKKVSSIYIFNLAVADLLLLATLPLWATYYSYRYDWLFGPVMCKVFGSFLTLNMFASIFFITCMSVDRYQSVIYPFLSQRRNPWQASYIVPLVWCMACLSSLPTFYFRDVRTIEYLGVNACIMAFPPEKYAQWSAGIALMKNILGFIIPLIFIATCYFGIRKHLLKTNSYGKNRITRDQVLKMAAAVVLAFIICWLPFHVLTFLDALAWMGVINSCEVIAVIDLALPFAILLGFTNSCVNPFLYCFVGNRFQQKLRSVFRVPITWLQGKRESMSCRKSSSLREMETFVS
# [23] = target: 5-hydroxytryptamine receptor 2B (Homo sapiens, UniProt P41595); test: Inhibition of human 5-HT2B receptor at 0.1 uM relative to control
# 5-hydroxytryptamine receptor 2B, sequence (P41595 whole entry): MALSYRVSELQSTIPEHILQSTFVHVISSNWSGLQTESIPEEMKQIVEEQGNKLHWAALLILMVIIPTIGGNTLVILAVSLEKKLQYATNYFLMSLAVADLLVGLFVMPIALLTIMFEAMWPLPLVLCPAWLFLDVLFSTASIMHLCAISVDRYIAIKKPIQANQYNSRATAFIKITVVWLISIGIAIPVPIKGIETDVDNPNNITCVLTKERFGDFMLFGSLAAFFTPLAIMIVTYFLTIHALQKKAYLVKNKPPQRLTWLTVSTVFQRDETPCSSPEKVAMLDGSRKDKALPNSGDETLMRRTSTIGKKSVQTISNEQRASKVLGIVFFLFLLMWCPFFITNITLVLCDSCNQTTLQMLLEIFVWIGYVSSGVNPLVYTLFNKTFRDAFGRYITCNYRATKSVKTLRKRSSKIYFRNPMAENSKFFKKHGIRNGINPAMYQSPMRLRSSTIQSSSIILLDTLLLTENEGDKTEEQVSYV
# Rattus norvegicus [24] = species: Rattus norvegicus; test: Inhibition of rat GABAA chloride channel TBOB binding site at 10 uM relative to control
# D(3) dopamine receptor [25] = target: T1, D(3) dopamine receptor (Homo sapiens, UniProt P35462); test: Inhibition of human dopamine D3 receptor at 10 uM relative to control
# T1 sequence (P35462 whole entry): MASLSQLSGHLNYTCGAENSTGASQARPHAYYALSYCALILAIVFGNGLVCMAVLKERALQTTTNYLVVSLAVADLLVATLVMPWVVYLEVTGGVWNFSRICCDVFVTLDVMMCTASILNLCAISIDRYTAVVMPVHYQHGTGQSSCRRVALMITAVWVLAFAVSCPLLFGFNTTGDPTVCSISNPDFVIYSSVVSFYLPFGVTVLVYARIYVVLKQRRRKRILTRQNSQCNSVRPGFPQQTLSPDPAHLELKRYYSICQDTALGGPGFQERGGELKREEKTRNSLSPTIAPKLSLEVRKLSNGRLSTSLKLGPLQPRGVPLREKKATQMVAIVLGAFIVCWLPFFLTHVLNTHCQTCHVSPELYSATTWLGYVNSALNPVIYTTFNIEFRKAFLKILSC
# Rattus norvegicus [26] = species: Rattus norvegicus; test: Inhibition of rat AMPA receptor at 10 uM relative to control
# [27] = target: Estrogen receptor beta (Homo sapiens) (UniProt Q92731); test: Inhibition of human ERbeta receptor at 10 uM relative to control
# Estrogen receptor beta (Homo sapiens), sequence (Q92731 whole entry): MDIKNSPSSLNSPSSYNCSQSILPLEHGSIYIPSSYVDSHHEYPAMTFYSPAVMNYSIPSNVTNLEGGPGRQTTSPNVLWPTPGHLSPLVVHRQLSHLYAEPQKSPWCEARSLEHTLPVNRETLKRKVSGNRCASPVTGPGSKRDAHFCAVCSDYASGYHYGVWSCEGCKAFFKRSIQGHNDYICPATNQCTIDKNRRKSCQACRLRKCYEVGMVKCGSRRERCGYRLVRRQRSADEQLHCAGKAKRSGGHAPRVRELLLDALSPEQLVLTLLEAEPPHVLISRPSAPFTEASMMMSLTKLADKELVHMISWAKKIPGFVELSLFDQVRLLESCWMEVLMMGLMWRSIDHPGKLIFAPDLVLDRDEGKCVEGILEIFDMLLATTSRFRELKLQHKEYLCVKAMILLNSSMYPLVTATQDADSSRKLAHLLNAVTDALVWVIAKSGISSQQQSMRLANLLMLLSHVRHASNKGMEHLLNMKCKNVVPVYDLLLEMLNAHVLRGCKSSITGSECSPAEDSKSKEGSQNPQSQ
# Bos taurus [28] = species: Bos taurus; test: Inhibition of bovine PDE1 at 100 uM relative to control
# [29] = target: Gastrin/cholecystokinin type B receptor (Homo sapiens) (UniProt P32239); test: Inhibition of human CCKB receptor at 10 uM relative to control
# [30] = target: Tyrosine-protein phosphatase non-receptor type 1 (Homo sapiens) (UniProt P18031); test: Inhibition of human PTP1B at 10 uM relative to control
# [31] = target: Cathepsin G (Homo sapiens) (UniProt P08311); test: Inhibition of human cathepsin G at 10 uM relative to control
# Oryctolagus cuniculus = species: Oryctolagus cuniculus; test: Inhibition of rabbit monoamine transporter at 0.1 uM relative to control
# [32] = target: Muscarinic acetylcholine receptor M2 (Homo sapiens) (UniProt P08172); test: Inhibition of human muscarinic M2 receptor at 10 uM relative to control
# [33] = target: Adrenergic receptor alpha-2 (Rattus norvegicus) (UniProt P22086+P19328+P22909); test: Inhibition of rat alpha2 adrenergic receptor at 10 uM relative to control
# [34] = target: Melanocortin receptor 5 (Homo sapiens) (UniProt P33032); test: Inhibition of human MC5 receptor at 10 uM relative to control
# Melanocortin receptor 5 (Homo sapiens), sequence (P33032 whole entry): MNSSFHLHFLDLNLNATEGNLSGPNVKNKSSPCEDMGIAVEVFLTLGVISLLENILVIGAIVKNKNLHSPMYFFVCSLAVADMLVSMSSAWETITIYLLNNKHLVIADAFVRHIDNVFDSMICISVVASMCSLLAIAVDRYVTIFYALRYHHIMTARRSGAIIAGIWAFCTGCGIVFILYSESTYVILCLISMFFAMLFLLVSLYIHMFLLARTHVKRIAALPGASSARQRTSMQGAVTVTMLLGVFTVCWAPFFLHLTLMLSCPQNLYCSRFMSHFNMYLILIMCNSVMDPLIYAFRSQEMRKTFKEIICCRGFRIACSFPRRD
# D(3) dopamine receptor [35] = target: T1, D(3) dopamine receptor; test: Inhibition of human dopamine D3 receptor at 10 nM relative to control
# [36] = target: Peroxisome proliferator-activated receptor gamma (Homo sapiens) (UniProt P37231); test: Inhibition of human PPARgamma at 10 uM relative to control
# [37] = target: Oxytocin receptor (Homo sapiens) (UniProt P30559); test: Inhibition of human oxytocin receptor at 10 uM relative to control
# Oxytocin receptor (Homo sapiens), sequence (P30559 whole entry): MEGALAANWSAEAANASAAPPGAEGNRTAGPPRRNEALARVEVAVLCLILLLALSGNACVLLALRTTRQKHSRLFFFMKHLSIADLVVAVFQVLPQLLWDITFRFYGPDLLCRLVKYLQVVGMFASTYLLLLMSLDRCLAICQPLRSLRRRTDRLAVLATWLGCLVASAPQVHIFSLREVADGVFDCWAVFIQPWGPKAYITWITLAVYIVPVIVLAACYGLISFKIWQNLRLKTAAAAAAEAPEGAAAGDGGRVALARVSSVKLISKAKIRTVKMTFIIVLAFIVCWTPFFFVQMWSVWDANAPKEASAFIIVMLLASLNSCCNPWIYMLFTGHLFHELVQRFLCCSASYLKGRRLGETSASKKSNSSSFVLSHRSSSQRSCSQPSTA
# Rattus norvegicus [38] = test: Antiinsomnic activity in rat EEG model assessed as increase in REM sleep time at 15 mg/kg, po; assay type: functional, organism-based; parameters: dose 15 mg/kg; method in brief: as §1
# [39] = target: GABA-A receptor; alpha-5/beta-3/gamma-2 (Homo sapiens) (UniProt P18507+P28472+P31644); test: Inhibition of human GABA alpha5beta3gamma2 receptor at 10 uM relative to control; assay type: protein-complex assay
# [40] = target: Vascular endothelial growth factor receptor 1 (Homo sapiens) (UniProt P17948); test: Inhibition of human FLT1 at 10 uM relative to control
# [41] = target: 5-hydroxytryptamine receptor 1B (Rattus norvegicus) (UniProt P28564); test: Inhibition of rat 5-HT1B receptor at 1 uM relative to control
# [42] = target: Adrenergic receptor alpha-1 (Rattus norvegicus) (UniProt P15823+P23944+P43140); test: Inhibition of rat alpha1 adrenergic receptor at 10 uM relative to control
smiles,measurement,setting,value
COc1ccc(CNC(=O)c2cc(-c3cc(Cl)cc(Cl)c3)cnc2-c2cccnc2)cc1OC,inhibition,[1],4%
same,inhibition,Bos taurus [2],-7%
same,inhibition,Rattus norvegicus [3],9%
same,inhibition,[4],21%
same,inhibition,[5],-10%
same,inhibition,[6],2%
same,Ratio Ki,Homo sapiens [7],1350
same,inhibition,[8],3%
same,inhibition,[9],-7%
same,inhibition,[10],14%
same,inhibition,[11],2%
same,inhibition,[12],10%
same,inhibition,[13],2%
same,inhibition,[14],4%
same,inhibition,Rattus norvegicus [15],2%
same,inhibition,[16],1%
same,inhibition,[17],14%
same,inhibition,[18],8%
same,inhibition,Homo sapiens [19],-1%
same,inhibition,[20],22%
same,Activity,Rattus norvegicus [21],Active
same,inhibition,[22],18%
same,inhibition,[23],6%
same,inhibition,Rattus norvegicus [24],8%
same,inhibition,D(3) dopamine receptor [25],51%
same,inhibition,Rattus norvegicus [26],9%
same,inhibition,[27],-7%
same,inhibition,Bos taurus [28],-3%
same,inhibition,[29],-4%
same,inhibition,[30],1%
same,inhibition,[31],-8%
same,inhibition,Oryctolagus cuniculus,7%
same,inhibition,[32],-8%
same,inhibition,[33],37%
same,inhibition,[34],9%
same,inhibition,D(3) dopamine receptor [35],5%
same,inhibition,[36],3%
same,inhibition,[37],14%
same,Activity,Rattus norvegicus [38],Active
same,inhibition,[39],18%
same,inhibition,[40],20%
same,inhibition,[41],30%
same,inhibition,[42],-4%

# From ChEMBL document CHEMBL3098111, “Discovery of 2,5-diarylnicotinamides as selective orexin-2 receptor antagonists (2-SORAs)” (Bioorg Med Chem Lett, 2013)
